Measurements collected from several papers.
Compare with care: the assays were run in different laboratories.
Target: Cyclin-dependent kinase 17 (CDK17, Homo sapiens, UniProt Q00537)

| Compound | effect on | method | tested at | remaining binding [%] |
| --- | --- | --- | --- | --- |
| c1cncc(-c2cccc(Nc3nccc(NC4CCCCC4)n3)c2)c1 | binding | competition with immobilised ligand | 10 µM | 72 |
| CN(C)c1nccc(-c2cnc3ncccn23)n1 | binding |  | 1 µM | 84 |
| O=C(c1ccc(Nc2ncc(Cl)c(-c3ccc(Cl)s3)n2)cc1)N1CCC(N2CCCC2)CC1 | binding | competition with immobilised ligand | 1 µM | 1.8 |
| CN(C)c1nccc(-c2cnn3ncccc23)n1 | binding |  | 1 µM | 100 |
| O=C(c1ccc(Nc2nccc(-c3cc4ccccc4s3)n2)cc1)N1CCC(N2CCCC2)CC1 | binding | competition with immobilised ligand | 1 µM | 64 |
| CC1=C(C#N)[C@@H](c2ccc3[nH]nc(C)c3c2)C(C#N)=C(c2ccc(Cl)cc2)N1 | cell-free assay | competition with immobilised ligand | 1 µM | 87.2 |
| C=CC(=O)N1CCC(C(=O)NCC(=O)N2CCN(c3nc(-c4cnc(N)nc4C(F)F)nc(N4CCOCC4)n3)CC2)CC1 | binding | competition with immobilised ligand | 1 µM | 89 |
| COc1cnc(Nc2cccc(S(N)(=O)=O)c2)nc1N1CCN(c2ccccc2)C(=O)C1 | binding | competition with immobilised ligand | 1 µM | 100 |
| O=C(NCCCN1CCOCC1)c1ccc(Nc2nccc(-c3cc4ccccc4s3)n2)cc1 | binding | competition with immobilised ligand | 1 µM | 63 |
| CN1CCN(c2cnc3c(C4CCN(C(=O)c5ccc(OC(F)(F)F)cc5N)CC4)ncnc3c2)CC1 | cell-free assay | competition with immobilised ligand | 1 µM | 93 |
| COc1ncc2cc3ccccc3nc2c1C#N | cell-free assay | competition with immobilised ligand | 5 µM | 100 |
| N[C@@H]1CCN(c2nccc(-c3cnn4ncccc34)n2)C1 | binding |  | 1 µM | 100 |
| Cc1noc([C@H]2C[C@@H](c3ccc(C(F)(F)F)cc3)CN(C(=O)N3CCS(=O)(=O)C3)C2)n1 | cell-free assay | competition with immobilised ligand | 1 µM | 100 |
| CC1CCCN1c1nccc(-c2cnn3ncccc23)n1 (stereo not drawn) | binding |  | 1 µM | 100 |
| C[C@@H](c1ccc(-n2cnc3c(N)ncnc32)cc1)N1CCc2nn(C)c(Cc3ccccc3)c2C1=O | binding | competition with immobilised ligand | 0.1 µM | 91 |
| C[C@H](NC(=O)c1cnc2n1[C@](C)(Cc1ccc(C#N)cc1)C(=O)N2c1cc(Cl)c(F)c(Cl)c1)C(=O)NC1(c2ccccn2)CC1 | cell-free assay | competition with immobilised ligand | 1 µM | 100 |
| O=C(NCC1CCOCC1)c1n[nH]cc1NC(=O)c1c(F)cccc1F | binding | competition with immobilised ligand | 1 µM | 66 |
| COc1ccc2c(c1)O[C@H](c1ccc(OC)c(OC)c1)C[C@@H]2NC(=O)C1(c2ccc3c(c2)OC(F)(F)O3)CC1 | cell-free assay | competition with immobilised ligand | 1 µM | 100 |
| c1cnn2ncc(-c3ccnc(N4CCC45COC5)n3)c2c1 | binding |  | 1 µM | 87 |
| COc1cccc(CNC(=O)c2nc3scc(COCc4ccc(C(=O)O)cc4)c3c(=O)[nH]2)c1 | cell-free assay | competition with immobilised ligand | 1 µM | 87.8 |
| F[C@@H]1CCN(c2nccc(-c3cnn4ncccc34)n2)C1 | binding |  | 1 µM | 100 |
